Data published in ChEMBL document CHEMBL5338802, “To Fold or Not to Fold: Diastereomeric Optimization of an α-Helical Antimicrobial Peptide” (J Med Chem, 2023).
In brackets after ≈: the same amount, converted by molar mass. Activity calls are given as the source filed them. No cut-off for these calls is given here. Non-standard residues stand in square brackets, D forms with d. Residues, ends and D or L forms follow the SMILES beside them.

How the values were obtained:
[1] = Induction of membrane disruption in eukaryotic inner membrane mimic EYPC vesicles assessed as carboxyfluorescein leakage at 10 ug/ml measured after 240 secs by fluorescence based assay; format: cell membranes; details: dose 10.0 µg/ml, time 240.0 sec
[2] = tested on: Erythrocyte; assay: Hemolytic activity in human RBC incubated for 4 hrs by visual analysis; format: toxicity, cell-based
[3] = tested on: Cell membrane; assay: Induction of membrane disruption in bacterial membrane mimic EYPG vesicles assessed as carboxyfluorescein leakage at 10 ug/ml measured after 240 secs by fluorescence based assay; format: subcellular; details: dose 10.0 µg/ml, time 240.0 sec
[4] = tested on: Staphylococcus aureus; assay: Antimicrobial activity against methicillin-resistant Staphylococcus aureus COL assessed as microbial growth inhibition incubated for 16 to 20 hrs by MTT assay; format: functional; details: time 16-20 hrs
Summary of the method: (§1)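 Broth microdilution in Mueller–Hinton broth pH 7.4. Overnight LB colony culture diluted to OD600 0.022; roughly 5 × 10^5 CFU final inoculum. Static incubation at 37 °C for 16–20 h, then MTT added at room temperature. MIC is the lowest concentration with no visible growth, read by eye. Two independent duplicates.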

[5] = tested on: Pseudomonas aeruginosa; assay: Antimicrobial activity against Pseudomonas aeruginosa PAO1 assessed as microbial growth inhibition incubated for 16 to 20 hrs by broth microdilution method; format: functional; details: time 16-20 hrs
Summary of the method: (§2)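 Broth microdilution in MH broth, pH 7.4. An overnight LB colony culture (37 °C, 180 rpm) was diluted to OD600 0.022, giving about 5 × 10^5 CFU per well. MTT was then added, and MIC was read by eye as the lowest concentration without visible growth. Two independent duplicates were run.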

[6] = tested on: Escherichia coli; assay: Antimicrobial activity against Escherichia coli W3110 assessed as microbial growth inhibition incubated for 16 to 20 hrs by broth microdilution method; format: functional; details: time 16-20 hrs; summary of the method: as §2
[7] = tested on: Acinetobacter baumannii; assay: Antimicrobial growth against Acinetobacter baumannii ATCC 19606 assessed as microbial growth inhibition incubated for 16 to 20 hrs by broth microdilution method; format: functional; details: time 16-20 hrs; summary of the method: as §2
[8] = tested on: Klebsiella pneumoniae; assay: Antimicrobial activity against Klebsiella pneumoniae NCTC418 assessed as microbial growth inhibition incubated for 16 to 20 hrs by broth microdilution method; format: functional; details: time 16-20 hrs; summary of the method: as §1
[9] = tested on: Burkholderia cenocepacia; assay: Antimicrobial activity against multidrug-resistant Burkholderia cenocepacia assessed as microbial growth inhibition incubated for 16 to 20 hrs by broth microdilution method; format: functional; details: time 16-20 hrs
Summary of the method: as §1, with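 “7.4. Peptides serially diluted 1/2 from 2 mg/mL water stocks over 0.5–64 μg/mL.” for “7.4.”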

[10] = tested on: Pseudomonas aeruginosa; assay: Antimicrobial activity against Pseudomonas aeruginosa PAO1 assessed as bacterial killing at 8 ug/ml measured after 1 hr by time-kill assay; format: functional, organism-based; details: dose 8.0 µg/ml
Summary of the method: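 P. aeruginosa PAO1 from an overnight LB culture was diluted to 2 × 10^6 CFU/mL in MH, pH 7.4, then mixed 1:1 with peptide in MH and incubated at 37 °C with shaking at 180 rpm. Survivors were counted by plating 10-fold dilutions on LB agar at 0–6 h (37 °C, 10 h). Done in triplicate.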

[11] = Proteolytic stability in human serum assessed as drug degradation at 200 uM incubated for 10 mins by RP-HPLC analysis; format: ADME, cell-free
[12] = tested on: HEK293; assay: Cytotoxicity against HEK293 cells assessed as reduction in cell viability at 0 to 200 uM incubated for 24 hrs by Alamar blue assay; format: toxicity, cell-based; details: human, hek293, 24 h, dose 0-200 µM
Summary of the method: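 HEK293 cells were kept in DMEM with 10% FBS and penicillin/streptomycin, seeded at 4000 cells/well the day before, then exposed to peptide at 0–200 μM for 24 h at 37 °C, 5% CO2. Viability was read with 10% AlamarBlue for 3–5 h (ex 560/em 590 nm), normalized to untreated cells.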

Row | Stability [11] | Compound | Activity [1] | MHC [2] | Activity [3] | MIC [4] | MIC [5] | MIC [6] | MIC [7] | MIC [8] | MIC [9] | Activity [10] | Activity [12]
1 | – | CC[C@H](C)[C@H](NC(=O)[C@@H](NC(=O)[C@@H](NC(=O)[C@@H](CCCNC(=N)N)NC(=O)[C@@H](NC(=O)[C@@H](NC(=O)[C@@H](CCCNC(=N)N)NC(=O)[C@@H](NC(=O)[C@@H](NC(=O)[C@@H](CCCNC(=N)N)NC(=O)[C@H](N)CCCNC(=N)N)[C@@H](C)CC)[C@@H](C)CC)[C@@H](C)CC)[C@@H](C)CC)[C@@H](C)CC)[C@@H](C)CC)C(N)=O (H-[dR][dR]II[dR]II[dR]III-NH2) | 8% | 250 µg/mL | 98% | 8 µg/mL (≈ 5.58 µM) | 4 µg/mL (≈ 2.79 µM) | 8 µg/mL (≈ 5.58 µM) | 8 µg/mL (≈ 5.58 µM) | 32 µg/mL (≈ 22.3 µM) | – | – | –
2 | – | H-RRLLRLLRLLL-NH2 | 99% | 15.6 µg/mL | 30% | – | 8 µg/mL | – | – | – | – | – | –
3 | – | CC(C)C[C@H](NC(=O)[C@H](CC(C)C)NC(=O)[C@H](CCCCN)NC(=O)[C@H](CC(C)C)NC(=O)[C@H](CC(C)C)NC(=O)[C@@H](CCCCN)NC(=O)[C@H](N)CCCCN)C(=O)N[C@@H](CCCCN)C(=O)N[C@@H](CC(C)C)C(=O)N[C@@H](CC(C)C)C(=O)N[C@H](CC(C)C)C(N)=O | – | 125 µg/mL | – | – | – | – | – | – | > 64 µg/mL | Active | –
4 | – | H-RRIIRIIRIII-NH2 | 39% | 62.5 µg/mL | 99% | 16 µg/mL | 64 µg/mL | 16 µg/mL | 8 µg/mL | 16 µg/mL | – | – | –
5 | Unstable | CC(C)C[C@@H](NC(=O)[C@@H](CC(C)C)NC(=O)[C@@H](CC(C)C)NC(=O)[C@H](CCCCN)NC(=O)[C@@H](CC(C)C)NC(=O)[C@@H](CC(C)C)NC(=O)[C@H](CCCCN)NC(=O)[C@@H](CC(C)C)NC(=O)[C@@H](CC(C)C)NC(=O)[C@H](CCCCN)NC(=O)[C@@H](N)CCCCN)C(N)=O | – | 250 µg/mL | – | – | – | – | – | – | – | – | –
6 | – | H-KKLLKLLKLLLKKLLKLLKLLL-NH2 | – | < 15.6 µg/mL | – | > 64 µg/mL | > 64 µg/mL | > 64 µg/mL | > 64 µg/mL | > 64 µg/mL | – | – | –
7 | – | CC(C)C[C@H](NC(=O)[C@H](CC(C)C)NC(=O)[C@H](CC(C)C)NC(=O)[C@H](CCCCN)NC(=O)[C@H](CC(C)C)NC(=O)[C@H](CC(C)C)NC(=O)[C@H](CCCCN)NC(=O)[C@H](CC(C)C)NC(=O)[C@H](CC(C)C)NC(=O)[C@H](CCCCN)NC(=O)[C@@H](N)CCCCN)C(N)=O | – | 125 µg/mL | – | – | – | – | – | – | – | – | Non-Toxic
8 | – | CC(C)C[C@H](NC(=O)[C@H](CCCCN)NC(=O)[C@H](N)CCCCN)C(=O)N[C@@H](CC(C)C)C(=O)N[C@@H](CCCCN)C(=O)N[C@@H](CC(C)C)C(=O)N[C@@H](CC(C)C)C(=O)N[C@@H](CCCCN)C(=O)N[C@@H](CC(C)C)C(=O)N[C@@H](CC(C)C)C(=O)N[C@H](CC(C)C)C(N)=O | – | 62.5 µg/mL | – | – | – | – | – | – | – | Active | –
